Assay outcomes: PubChem, The Scripps Research Institute Molecular Screening Center
HTRA1 inh: blocks human HTRA1 serine peptidase | Q92743 | recombinant HTRA1, FP-rhodamine activity-based probe, fluorescence polarization | inhibition, % at 5.96 µM | 340,000 tested, 0.5% active; in the data active means inhibition above about 36%
PAFAH1B2 inh: blocks human PAF acetylhydrolase 1b catalytic subunit 2; P68402; recombinant PAFAH1B2, FP-rhodamine activity probe, fluorescence polarization; inhibition, % at 3.39 µM; 340,000 tested, 1.2% active;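 active means inhibition above the mean of all tested compounds plus 3 SD, cut at about 24% in these data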
PAFAH1B3 FP inh: PAFAH1B3 (human) inhibition; Q15102; recombinant PAFAH1B3, FP-rhodamine probe, fluorescence polarization; inhibition, % at 3.39 µM; 340,000 tested, 0.28% active; AID 492972;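 active means inhibition above the screen-wide average of all tested compounds plus 3 SD, cut at about 25% in these data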
PAFAH2 inh: inhibitors of human PAFAH2 | Q99487 | recombinant PAFAH2, FP-rhodamine activity probe, fluorescence polarization | inhibition, % at 3.39 µM | 340,000 tested, 0.99% active | AID 492956;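 active means inhibition above the mean over all tested compounds plus 3 SD, cut at about 30% in these data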;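 further: inhibitors block probe labeling of enzyme so polarization drops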
pPAFAH inh: inhibitors of human plasma PAF acetylhydrolase (pPAFAH); Q13093; recombinant pPAFAH, FP-rhodamine probe fluorescence polarization; inhibition, % at 3.39 µM; 330,000 tested, 1.5% active; AID 463082;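 active means inhibition above the mean inhibition across the screen plus 3 SD, cut at about 25% in these data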;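 further: inhibitors block binding of the rhodamine activity-based probe so polarization drops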
Target sequence (Q13093 whole entry, looked up): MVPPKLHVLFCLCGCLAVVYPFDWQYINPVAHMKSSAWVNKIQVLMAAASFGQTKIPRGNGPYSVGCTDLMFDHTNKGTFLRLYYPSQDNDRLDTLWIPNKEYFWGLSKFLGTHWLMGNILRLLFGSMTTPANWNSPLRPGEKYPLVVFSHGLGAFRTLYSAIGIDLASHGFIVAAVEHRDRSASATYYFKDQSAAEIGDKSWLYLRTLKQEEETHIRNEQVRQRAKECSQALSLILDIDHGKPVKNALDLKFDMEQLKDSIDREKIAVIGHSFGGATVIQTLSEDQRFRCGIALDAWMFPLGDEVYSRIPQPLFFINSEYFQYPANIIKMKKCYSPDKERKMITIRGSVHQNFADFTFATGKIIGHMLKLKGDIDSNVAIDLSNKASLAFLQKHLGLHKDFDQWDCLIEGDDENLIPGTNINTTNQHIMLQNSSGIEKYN
mABHD4 FP: ABHD4 (mouse) inhibition, primary FP screen; purified mABHD4, FP-Rh probe fluorescence polarization; inhibition, % at 8.92 µM; 370,000 tested, 0.54% active; AID 720543;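 active means inhibition exceeding the mean over every tested compound plus 3 SD, cut at about 30% in these data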
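system = mouse ABHD4 enzyme, wild type | medium = HEPES pH 7.0, NaCl, Pluronic buffer | also added = FP-Rh probe | incubation = Enzyme–compound pre-incubation 45 min, then probe 60 min, both 25 °C | technique = fluorescence polarization, excitation 525 nm, emission 598 nm, BODIPY TMR filters | controls = S159A mutant high control, sample median low control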
HTRA1 conf: confirmation of human HTRA1 inhibitors. shares compounds with HTRA1 inh. 1,600 tested, 66% active. inhibition, % at 5.96 µM. recombinant HTRA1, FP-rhodamine activity-based probe, fluorescence polarization. AID 540248;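 active means mean inhibition over three repeats above a set limit taken from the earlier primary screen, cut at about 37% in these data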;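 further: inhibitors block probe binding so polarization drops and inhibition rises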
A number is an active result; 0 = inactive; - = no result given. Rows were chosen to be rich in hits. Some 2.8% of all compounds tested hit in one or more screens of this group.

SMILES	HTRA1 inh	PAFAH1B2 inh	PAFAH1B3 FP inh	PAFAH2 inh	pPAFAH inh	mABHD4 FP	HTRA1 conf
Cc1ccsc1/C=N/N=C/c1sccc1C	0	0	0	0	0	0	-
O=C1c2ccccc2C(=O)N1S(=O)(=O)c1ccccc1	0	0	0	0	0	0	-
O=C(O)c1cccc2cccc(-c3c4ccc(=O)c(O)c-4oc4c(O)c(O)ccc34)c12	50.1	62.2	65.8	69.0	-	47.8	50.0
O=C(COC(=O)c1c(Cl)cccc1Cl)NCC1CCCO1 (stereo unspecified)	0	0	0	0	0	0	-
CCN(CC)c1ccc(N=Cc2ccccc2[N+](=O)[O-])cc1	53	0	0	0	33	47	146
O=C(NCc1ccccc1)C(=O)Nc1nc(C23CC4CC(CC(C4)C2)C3)cs1	0	0	0	0	0	0	-
CCn1c(/C=C/c2ccc(O)c(O)c2)nc2ccccc2c1=O	58.5	0	0	0	-	0	112.1
CCc1ccc(N2C(=O)C[C@@](C#N)(C(=O)OC)[C@H]2c2ccccc2)cc1	-	-	-	-	-	0	-
CCn1c(CSc2nnc3ccccn23)nc2cc(C(=O)O)ccc21	37	49	44	60	26	40	79
COC(=O)CSc1ccc(S(=O)(=O)N2CCOCC2)cc1[N+](=O)[O-]	0	0	0	0	0	0	-
S=C(Nc1ccc(Nc2ccccc2)cc1)Nc1ccccn1	38	0	0	0	0	0	40
CCCC(=O)NC(c1ccc(C(C)C)cc1)c1ccc2cccnc2c1O (stereo unspecified)	52	0	0	0	0	0	54
Cc1ccc2ccc(C(Nc3cccc(C(F)(F)F)c3)c3cccnc3)c(O)c2n1 (stereo unspecified)	54	0	0	0	0	0	61
COC(=O)C[C@H]1CC[C@H]2[C@H](COc3ccc(NC(=O)Cc4cccs4)cc3C(=O)N2C)O1	-	-	-	-	-	0	-
COc1ccc(OC)c(/C=C/C(=O)OCC(=O)N2CCCCC2)c1	0	0	0	0	0	0	-
c1ccc(N2CCN(c3nc(-c4ccccn4)nc4ccccc34)CC2)cc1	40	0	0	0	0	0	0
COC(=O)[C@H](C(C)C)N(CCc1cn(Cc2ccc(C)cc2)nn1)S(=O)(=O)c1ccccc1Br	-	-	-	-	-	0	-
O=C(N/N=C/c1ccc([N+](=O)[O-])s1)c1cccc(Br)c1	45	0	0	0	0	0	46
COc1ccc(CNc2cccc3[nH]c(C(F)(F)F)nc23)cc1OC	40	0	0	0	0	0	0
CN(C)c1ccc(N/C=C/C(=O)c2ccc(F)cc2)cc1	53	0	0	0	31	-	0
CC1(c2ccccc2)CC(=O)N(c2ccc(NC(=O)c3ccccn3)cc2Cl)C1=O (stereo unspecified)	-	-	-	-	-	0	-
COc1ccc(NC(=O)c2cc3ccccc3cc2O)cc1	39	0	0	0	32	0	0
Cc1ccc(CNC(=S)NC2CCCCC2)cc1	0	0	0	0	-	0	-
COC(=O)C1CCCN(C(=O)C2CCN(S(=O)(=O)c3ccccc3[N+](=O)[O-])CC2)C1 (stereo unspecified)	-	-	-	-	-	0	-
COc1cc(NC(C)CCc2ccccc2)cc(OC)c1OC (stereo unspecified)	40	0	0	0	0	0	0
SMILES	HTRA1 inh	PAFAH1B2 inh	PAFAH1B3 FP inh	PAFAH2 inh	pPAFAH inh	mABHD4 FP	HTRA1 conf
CN(Cc1ccccc1F)C(=O)C1CCCN(c2ncccn2)C1 (stereo unspecified)	-	-	-	-	-	0	-
CC1CCN(S(=O)(=O)c2ccc(NC(=O)CN3CCCC3)cc2)CC1	0	0	0	0	0	0	-
CC(C)N(Cc1cn(Cc2ccccc2)nn1)S(=O)(=O)c1ccccc1Br	-	-	-	-	-	0	-
Fc1cccc(NC(=S)NNc2c3ccccc3nc3ccccc23)c1	36	0	0	0	-	0	0
Fc1c(F)c(F)c(N/N=C/c2c[nH]c3ccccc23)c(F)c1F	42.7	0	0	0	0	0	41.6
CCC(=O)NC(c1ccc(C)cc1)c1ccc2cccnc2c1O (stereo unspecified)	64	0	0	0	0	0	76
Cc1cc2ccccc2n1CCNC(=O)COc1ccccc1	49	0	0	0	0	0	0
COc1ccc(-n2c(SCC(=O)Nc3ccc4c(c3)OCO4)nc3sc4c(c3c2=O)CCCC4)cc1	-	-	-	-	-	0	-
